Experimental data as given in paper PMC2948851 (European journal of pharmacology, 2010).
Marks after values point to notes of the source that are not given here.

What was measured:
Type in all cases: cell-based
[1] = biological target: human P2Y12 receptor R256T mutant (Homo sapiens, UniProt Q9H244, R256T); assay: cAMP assay, CHO-K1 cells expressing R256T mutant P2Y12
[2] = biological target: human P2Y12 receptor R256Q/R265W double mutant (Homo sapiens, UniProt Q9H244, R256Q/R265W); assay: cAMP assay, CHO-K1 cells expressing R256Q/R265W double mutant P2Y12
Chain of human P2Y12 receptor R256Q/R265W double mutant (Q9H244 whole entry R256Q/R265W): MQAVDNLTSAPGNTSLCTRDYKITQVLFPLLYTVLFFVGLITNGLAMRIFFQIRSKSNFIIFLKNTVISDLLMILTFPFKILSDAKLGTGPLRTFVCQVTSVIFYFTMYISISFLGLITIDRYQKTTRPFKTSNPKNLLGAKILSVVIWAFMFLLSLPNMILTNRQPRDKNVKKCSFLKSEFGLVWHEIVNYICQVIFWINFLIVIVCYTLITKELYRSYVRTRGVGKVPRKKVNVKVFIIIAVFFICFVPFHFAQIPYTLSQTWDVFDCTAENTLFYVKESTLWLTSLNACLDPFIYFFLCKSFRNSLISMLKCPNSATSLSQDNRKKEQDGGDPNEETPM

[3] = biological target: human P2Y12 receptor R256Q mutant (Homo sapiens, UniProt Q9H244, R256Q); assay: cAMP assay, CHO-K1 cells expressing R256Q mutant P2Y12
Chain of human P2Y12 receptor R256Q mutant (Q9H244 whole entry R256Q): as the sequence (Q9H244 whole entry R256Q/R265W) above, with W265R counted along it

[4] = biological target: human P2Y12 receptor wild-type (Homo sapiens, UniProt Q9H244)
Chain of human P2Y12 receptor wild-type (Q9H244 whole entry): as the sequence (Q9H244 whole entry R256Q/R265W) above, with Q256R, W265R counted along it
Procedure, shortened: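 CHO-K1 stably expressing N-terminally HA-tagged human P2Y12 (Ham's F-12, 10% FBS, 500 µg/ml hygromycin B); [3H]adenine-labelled overnight, 0.4 mM IBMX 10 min, then 20 µM forskolin with ADP (0.01–10 µM) and/or antagonist (0.001–1 µM, against 10 µM ADP) 5 min, 37°C. TCA stop; [3H]cAMP/([3H]ATP+[3H]cAMP) conversion, normalized to forskolin alone; IC50 calculated; mean ± S.E.M., n=3.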

[5] = biological target: human P2Y12 receptor R265W mutant (Homo sapiens, UniProt Q9H244, R265W); assay: cAMP assay, CHO-K1 cells expressing R265W mutant P2Y12
Chain of human P2Y12 receptor R265W mutant (Q9H244 whole entry R265W): as the sequence (Q9H244 whole entry R256Q/R265W) above, with Q256R counted along it

[6] = biological target: human P2Y12 receptor S288P mutant (Homo sapiens, UniProt Q9H244, S288P); assay: cAMP assay, CHO-K1 cells expressing S288P mutant P2Y12
Chain of human P2Y12 receptor S288P mutant (Q9H244 whole entry S288P): as the sequence (Q9H244 whole entry R256Q/R265W) above, with Q256R, W265R, S288P counted along it

[7] = biological target: human P2Y12 receptor F198P mutant (Homo sapiens, UniProt Q9H244, F198P); assay: cAMP assay, CHO-K1 cells expressing F198P mutant P2Y12
Chain of human P2Y12 receptor F198P mutant (Q9H244 whole entry F198P): as the sequence (Q9H244 whole entry R256Q/R265W) above, with F198P, Q256R, W265R counted along it

[8] = biological target: human P2Y12 receptor H253S mutant (Homo sapiens, UniProt Q9H244, H253S); assay: cAMP assay, CHO-K1 cells expressing H253S mutant P2Y12
Chain of human P2Y12 receptor H253S mutant (Q9H244 whole entry H253S): as the sequence (Q9H244 whole entry R256Q/R265W) above, with H253S, Q256R, W265R counted along it

[9] = biological target: human P2Y12 receptor Y109S mutant (Homo sapiens, UniProt Q9H244, Y109S); assay: cAMP assay, CHO-K1 cells expressing Y109S mutant P2Y12
Chain of human P2Y12 receptor Y109S mutant (Q9H244 whole entry Y109S): as the sequence (Q9H244 whole entry R256Q/R265W) above, with Y109S, Q256R, W265R counted along it

[10] = biological target: human P2Y12 receptor F104S mutant (Homo sapiens, UniProt Q9H244, F104S); assay: cAMP assay, CHO-K1 cells expressing F104S mutant P2Y12
Chain of human P2Y12 receptor F104S mutant (Q9H244 whole entry F104S): as the sequence (Q9H244 whole entry R256Q/R265W) above, with F104S, Q256R, W265R counted along it

[11] = CHO-K1, read-out: inhibition of cAMP at 10 μM ADP

Chain of human P2Y12 receptor R256T mutant (Q9H244 whole entry R256T): as the sequence (Q9H244 whole entry R256Q/R265W) above, with Q256T, W265R counted along it

CSCCNc1nc(SCCC(F)(F)F)nc2c1ncn2[C@@H]1O[C@H](COP(=O)(O)OP(=O)(O)C(Cl)(Cl)P(=O)(O)O)[C@@H](O)[C@H]1O [AR-C69931MX]
AR-C69931MX concentration enough to block ADP (10 μM)-induced activation ([1]; R256T, 10 μM ADP): 100 nM | shift of AR-C69931MX concentration curve vs wild-type ([1]; R256T, in the presence of 10 μM ADP): significant left shift | shift of AR-C69931MX concentration curve vs wild-type ([2]; R256QR265W, in the presence of 10 μM ADP): leftward shift | shift of AR-C69931MX concentration curve vs wild-type ([3]; R256Q, in the presence of 10 μM ADP): leftward shift | antagonism effect of AR-C69931MX at 10 nM ([4]; wild-type, 10 nM AR-C69931MX, 10 μM ADP): did not occur | AR-C69931MX concentration required to completely inhibit 10 μM ADP-induced inhibition of cAMP ([4]; wild-type, 10 μM ADP): 1 µM | AR-C69931MX concentration enough to block ADP-induced activation ([5]; R265W, 10 μM ADP): 30 nM | shift of AR-C69931MX concentration curve vs wild-type ([5]; R265W, in the presence of 10 μM ADP, compared to R256Q and R256T): even more leftward shift

Nc1ncnc2c1ncn2[C@@H]1O[C@H](COP(=O)(O)OP(=O)(O)O)[C@@H](O)[C@H]1O [ADP, Adenosine diphosphate]
IC50 [1]: 290 ± 50 nM | Max. inhibition by ADP (% of control) ([1]; R256T construct, CHO-K1, 20 μM forskolin, cAMP): 79.53 ± 4.83 (3) % of control | IC50 [6]: 40 ± 10 nM | Max. inhibition by ADP (% of control) ([6]; S288P construct, CHO-K1, 20 μM forskolin, cAMP): 68.89 ± 6.24 (3) % of control | left shift of ADP concentration curve vs wild-type ([6]; S288P vs wild-type): about 4 fold | IC50 [7]: 150 ± 50 nM | inhibition at 10 µM ([7]; CHO-K1, read-out: maximal inhibition of cAMP level at 10 μM ADP): ~40% | Max. inhibition by ADP (% of control) ([7]; F198P construct, CHO-K1, 20 μM forskolin, cAMP): 40.37 ± 10.64 ^b(3) % of control | IC50 [2]: 6460 ± 190 nM | Max. inhibition by ADP (% of control) ([2]; R256QR265W construct, CHO-K1, 20 μM forskolin, cAMP): 56.68 ± 6.32 ^a (3) % of control | IC50 [3]: 570 ± 30 nM | Max. inhibition by ADP (% of control) ([3]; R256Q construct, CHO-K1, 20 μM forskolin, cAMP): 75.32 ± 6.91 (3) % of control | IC50 [8]: 350 ± 210 nM | inhibition at 10 µM [8, 11]: ~60% | Max. inhibition by ADP (% of control) ([8]; H253S construct, CHO-K1, 20 μM forskolin, cAMP): 62.21 ± 1.93 (3) % of control | IC50 [4]: 250 ± 40 nM | inhibition at 10 µM ([4]; CHO-K1, read-out: cAMP inhibition at 10 μM ADP, wild-type, 10 μM ADP): ~85% | Max. inhibition by ADP (% of control) ([4]; Wild-type construct, CHO-K1, 20 μM forskolin, cAMP): 85.37 ± 2.14 (3) % of control | IC50 [9]: 170 ± 90 nM | inhibition at 10 µM ([9]; CHO-K1, read-out: cAMP inhibition at 10 μM ADP): ~20% | Max. inhibition by ADP (% of control) ([9]; Y109S construct, CHO-K1, 20 μM forskolin, cAMP): 31.96 ± 0.15 ^b (3) % of control | IC50 [5]: 450 ± 210 nM | inhibition at 10 µM [5, 11]: ~60% | Max. inhibition by ADP (% of control) ([5]; R265W construct, CHO-K1, 20 μM forskolin, cAMP): 58.01 ± 3.08 ^a (3) % of control | IC50 [10]: 60 ± 10 nM | Max. inhibition by ADP (% of control) ([10]; F104S construct, CHO-K1, 20 μM forskolin, cAMP): 77.7 ± 1.12 (3) % of control | increase of potency of activation by ADP vs wild-type ([10]; F104S vs wild-type): 5 fold
